The subject of test [1] is HCT-116. Briefly: Cytotoxicity against human HCT116 cells at 50 uM after 48 hrs by sulforhodamine B assay. The format is functional. Put shortly:
(§1)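 Cells kept in RPMI-1640 with 10% FCS and 1% penicillin-G at 37 °C under 5% CO2. Seeded at 8000–14 000 cells/100 μL and exposed for 48 h. Fixed with ice-cold TCA for 1 h at 4 °C, then water-washed and stained with 0.4% SRB for 0.5 h at room temperature. Unbound dye removed with 1% acetic acid; bound dye dissolved in 10 mM Tris (pH 10.05) and read at 540 nm.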
For orientation: The SRB assay estimates cell density from bound dye.

In test [2] the test system is PC-3. Put plainly: Cytotoxicity against human PC3 cells at 50 uM after 48 hrs by sulforhodamine B assay. Type of test: functional. The method, boiled down:
as §1

Test [3] relates to THP-1. Briefly: Cytotoxicity against human THP1 cells at 50 uM after 48 hrs by sulforhodamine B assay. Type of test: functional. The method, boiled down: as §1
Test [4] has as its system A549. Briefly: Cytotoxicity against human A549 cells at 50 uM after 48 hrs by sulforhodamine B assay. Type of test: functional. Put shortly: as §1
For the next test, the system named is SK-HEP1. Briefly: Cytotoxicity against human SKHEP1 cells at 50 uM after 48 hrs by sulforhodamine B assay. Type of test: functional. The method, boiled down: as §1
Test [5] deals with T1, Tubulin (Homo sapiens) (UniProt P68371+Q9H4B7+P0DPH7+P68366+Q13509+Q71U36+P04350+Q3ZCM7+P07437+P68363+Q9BQE3+Q6PEY2+Q13885+Q9BVA1+Q9BUF5). Put plainly: Inhibition of tubulin in human THP1 cells assessed as disruption and loss of microtubule organization at 50 uM after 48 hrs by immunofluorescence microscopic analysis. Type of test: cell-based. The following applies: THP-1. Put shortly:
(§2)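 THP-1 seeded at 1 × 10^5 cells/well on coverslips and allowed to adhere for 24 h before treatment. Fixed in 4% paraformaldehyde for 10 min, permeabilized with 0.5% Triton-X for 5 min and blocked with 10% goat serum. Probed with anti-α-tubulin (1:100, 1 h) then Alexa Fluor 488 secondary (1:500, 1 h), counterstained with DAPI 1 μg/mL and imaged by confocal microscopy. Three separate experiments.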

In test [6] the test system is HL-60. Briefly: Induction of apoptosis in human HL60 cells assessed as condensation and fragmentation of nuclei at 50 uM after 30 hrs by DAPI staining based inverted fluorescence microscopy. The format is functional, cell-based. The method, boiled down:
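HL-60 seeded at 2 × 10^5 cells/mL in medium with 10% FCS and treated for 30 h at 37 °C, added from DMSO stock; controls got DMSO vehicle only. Air-dried smears fixed in methanol at −20 °C for 20 min, stained with DAPI 1 μg/mL in PBS for 20 min at room temperature in the dark, mounted in glycerol–PBS (1:1) and viewed by inverted fluorescence microscopy (40×).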

Test [7] concerns HL-60. Put plainly: Induction of apoptosis in human HL60 cells assessed as condensation, smoothening of the cell surface, blebbing of plasma membrane and formation of apoptotic bodies at 50 uM after 30 hrs by scanning electron microscopy. The format is functional, cell-based.
In test [8] the test system is HL-60. Briefly: Induction of apoptosis in human HL60 cells assessed as condensation, smoothening of the cell surface, blebbing of plasma membrane at 30 uM after 30 hrs by scanning electron microscopy. Type of test: functional, cell-based.
The subject of test [9] is HCT-116. Briefly: Cytotoxicity against human HCT116 cells at 20 uM after 48 hrs by sulforhodamine B assay. Type of test: functional. The method, boiled down:
(§3)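 Cells grown in RPMI-1640 with 10% FCS and 1% penicillin-G at 37 °C, 5% CO2. Seeded at 8000–14 000 cells/100 μL and exposed for 48 h. Fixed with ice-cold TCA for 1 h at 4 °C, stained with 0.4% SRB for 0.5 h at room temperature, washed with 1% acetic acid, bound dye solubilised in 10 mM Tris pH 10.05, read at 540 nm.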

Test [10] deals with THP-1. Briefly: Cytotoxicity against human THP1 cells at 20 uM after 48 hrs by sulforhodamine B assay. The format is functional. The method, boiled down:
as §3

Test [11] relates to A549. Put plainly: Cytotoxicity against human A549 cells at 20 uM after 48 hrs by sulforhodamine B assay. The format is functional. Put shortly: as §3
In test [12] the test system is PC-3. Put plainly: Cytotoxicity against human PC3 cells at 1 uM after 48 hrs by sulforhodamine B assay. Type of test: functional. Put shortly: as §1
The subject of test [13] is THP-1. Briefly: Cytotoxicity against human THP1 cells at 1 uM after 48 hrs by sulforhodamine B assay. Type of test: functional. The method, boiled down: as §1
Test [14] has as its system A549. Put plainly: Cytotoxicity against human A549 cells at 1 uM after 48 hrs by sulforhodamine B assay. The format is functional. The method, boiled down:
as §1

In test [15] the target is T1, Tubulin (Homo sapiens). Briefly: Stabilization of tubulin polymerization in human THP1 cells at 1 uM after 24 hrs by immunofluorescence microscopic analysis. The format is cell-based. The settings on record: THP-1. The method, boiled down: as §2
Test [16] concerns HCT-116. Put plainly: Cytotoxicity against human HCT116 cells at 1 uM after 48 hrs by sulforhodamine B assay. Type of test: functional. The method, boiled down:
as §1

The structures appear in SMILES notation. Activity calls are given as the source filed them. The rule behind the calls is not given here.

`CC1=C[C@H](O)[C@@H]2O[C@@H]2C1=O`: the Activity is 56% in the test on HCT-116 [1]; 22% in the test with PC-3 [2]; 50% in the test on THP-1 [3]; 98% in the test on A549 [4]; 100% in the test with SK-HEP1. Moreover, the microtubule disruption entry on Tubulin (Homo sapiens) [5] is “Active”. Besides, the result in the test on HL-60 [6], in the test on HL-60 [7] and in the test with HL-60 [8] was Active.

In the case of `C[C@H]1C[C@H]2CCCC(O)=C2C(=O)O1`, the Activity with HCT-116 [1] stood at 44%; in the test with PC-3 [2] it was 23%; in the test on THP-1 [3], 54%; with A549 [4], 15%; with SK-HEP1 it was 23%. Besides, on Tubulin (Homo sapiens) [5], the microtubule disruption entry was “Active”. The outcome in the test on HL-60 [6], with HL-60 [7] and in the test on HL-60 [8] was Active.

Regarding `C[C@H]1C[C@H]2CC[C@H](O)C(O)=C2C(=O)O1`, the Activity with HCT-116 [1] was found to be 35%; with PC-3 [2], 34%; in the test on THP-1 [3], 40%; in the test with A549 [4], 35%; in the test on SK-HEP1 it was 3%. Moreover, the microtubule disruption result on Tubulin (Homo sapiens) [5] was “Active”. The outcome in the test on HL-60 [6], in the test with HL-60 [7] and in the test with HL-60 [8] was Active.

As to `O=c1[nH]cc(F)c(=O)[nH]1` [FLUOROURACIL], the Activity in the test on HCT-116 [9] was 55%; in the test on THP-1 [10], 84%; with A549 [11], 22%.

Regarding `C[C@@H]1C[C@H]2CC(=O)C[C@H](C2)O1`, the Activity in the test on HCT-116 [1] was 59%; with PC-3 [2], 23%; in the test with THP-1 [3], 0%; with A549 [4], 71%; in the test with SK-HEP1, 26%. Moreover, the microtubule disruption entry at Tubulin (Homo sapiens) [5] is “Active”. Moreover, the outcome with HL-60 [6], in the test on HL-60 [7] and with HL-60 [8] was Active.

For the molecule `CO[C@@]12[C@H](COC(N)=O)C3=C(C(=O)C(C)=C(N)C3=O)N1C[C@@H]1N[C@@H]12` [MITOMYCIN], the Activity in the test with PC-3 [12] worked out at 59%.

Turning to `CC(=O)O[C@H]1C(=O)[C@@]2(C)[C@H]([C@H](OC(=O)c3ccccc3)[C@]3(O)C[C@H](OC(=O)[C@H](O)[C@@H](NC(=O)c4ccccc4)c4ccccc4)C(C)=C1C3(C)C)[C@]1(OC(C)=O)CO[C@@H]1C[C@@H]2O` [PACLITAXEL], the Activity with THP-1 [13] turned out to be 71%; in the test on A549 [14], 82%; in the test with HCT-116 [16] it was 72%. Moreover, at Tubulin (Homo sapiens) [15], the result was Active.

The record behind these values is ChEMBL document CHEMBL2331415, “Tubulin inhibitors from an endophytic fungus isolated from Cedrus deodara” (2013).
